Measured values from ChEMBL document CHEMBL1123588, “Synthesis and antisecretory and antiulcer activities of derivatives and analogues of 2-(2-pyridyl)tetrahydrothiophene-2-carbothioamide” (1987).

Legend:
[1] = system: Rattus norvegicus; test: Antisecretory activity against histamine stimulated gastric acid secretion in Shay rats by peroral administration of 30 mg /kg was determined; assay type: functional; conditions: Stomach, po
In short: (§1)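 Female OFA rats, 150–175 g, six per group, fasted 24 h with water allowed. Dose given orally in 10% gum arabic (5 mL/kg) 1 h before histamine 100 mg/kg sc. Promethazine 10 mg/kg ip 30 min before histamine; pylorus ligated under chloral hydrate 30 min after. Juice collected 2 h, titrated with 0.1 N NaOH. Acid output compared with controls by Student's t test.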

[2] = species on record: Rattus norvegicus; test: Antisecretory activity against histamine stimulated gastric acid secretion in Shay rats expressed as ED50; assay type: functional; conditions: Stomach
In short: (§2)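 Histamine-stimulated Shay rats: females (OFA, 150–175 g, n=6/group), fasted 24 h. Oral dosing in 10% gum arabic, 1 h pre-histamine (100 mg/kg sc), promethazine 10 mg/kg ip pretreatment. Pylorus ligation under chloral hydrate; 2 h gastric juice titrated with 0.1 N NaOH. Lower doses tested when 30 mg/kg gave >80% inhibition; ED50 from regression line.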

[3] = system: Rattus norvegicus; test: Antiulcer activity against restraint-induced gastric erosions in rats, following 100 mg/kg p.o. administration.; assay type: functional, Stomach; conditions: route oral
In short: (§3)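 Restraint-stress erosions (Rossi): female OFA rats, 150–175 g, six per group, fasted 24 h. Oral dose in 10% gum arabic (5 mL/kg) 1 h before restraint in wire-netting cages. Rats killed 24 h later and gastric mucosal erosions assessed. A rat counted protected with no erosion; read-out is % protected rats.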

[4] = species on record: Rattus norvegicus; test: Antiulcer activity by protection of restraint-induced gastric erosions in rats, by using the technique of Rossi was determined at peroral dose of; assay type: functional, Stomach; in short: as §3
[5] = species on record: Rattus norvegicus; test: Antisecretory activity against histamine stimulated gastric acid secretion in Shay rats expressed as ED50 value ranges from (1-2.6); assay type: functional; conditions: Stomach; in short: as §2
[6] = system: Rattus norvegicus; test: Antiulcer activity by protection of restraint-induced gastric erosions in rats, by using the technique of Rossi was determined at peroral dose of 10 mg/kg; assay type: functional, Stomach; conditions: route oral; in short: as §3
[7] = species on record: Rattus norvegicus; test: Antisecretory activity against histamine stimulated gastric acid secretion in Shay rats expressed as ED50 value ranges from (1.7-17.4); assay type: functional; conditions: Stomach; in short: as §2
[8] = system: Rattus norvegicus; test: Antiulcer activity by protection of restraint-induced gastric erosions in rats, by using the technique of Rossi was determined at peroral dose of 5 mg/kg; assay type: functional, Stomach; conditions: route oral; in short: as §3
[9] = system: Rattus norvegicus; test: Antisecretory activity against histamine stimulated gastric acid secretion in Shay rats by peroral administration of 30 mg /kg was determined: activity not statistically significant; assay type: functional; conditions: Stomach, po; in short: as §1
[10] = species on record: Rattus norvegicus; test: Antisecretory activity against histamine stimulated gastric acid secretion in Shay rats expressed as ED50; value ranges from(0.5-22.3).; assay type: functional; conditions: Stomach; in short: as §2
[11] = system: Rattus norvegicus; test: Antisecretory activity against histamine stimulated gastric acid secretion in Shay rats by peroral administration of 30 mg /kg was determined :activity not statistically significant; assay type: functional; conditions: Stomach, po; in short: as §1
[12] = system: Rattus norvegicus; test: Antiulcer activity by protection of restraint-induced gastric erosions in rats, by using the technique of Rossi was determined at peroral dose of 30 mg/kg; assay type: functional, Stomach; conditions: route oral; in short: as §3
[13] = species on record: Rattus norvegicus; test: Antisecretory activity against histamine stimulated gastric acid secretion in Shay rats expressed as ED50 value ranges from (2.5-12.1); assay type: functional; conditions: Stomach; in short: as §2
[14] = species on record: Rattus norvegicus; test: Antisecretory activity against histamine stimulated gastric acid secretion in Shay rats expressed as ED50 value ranges from (1.3-7.1); assay type: functional; conditions: Stomach; in short: as §2
[15] = species on record: Rattus norvegicus; test: Antisecretory activity against histamine stimulated gastric acid secretion in Shay rats expressed as ED50; value ranges from (1.0-6.5); assay type: functional; conditions: Stomach; in short: as §2
[16] = system: Rattus norvegicus; test: Antiulcer activity by protection of restraint-induced gastric erosions in rats, by using the technique of Rossi was determined at peroral dose of 4.5 mg/kg; assay type: functional, Stomach; conditions: route oral; in short: as §3
[17] = species on record: Rattus norvegicus; test: Antisecretory activity against histamine stimulated gastric acid secretion in Shay rats expressed as ED50; value ranges from (0.1-2.2); assay type: functional; conditions: Stomach; in short: as §2
[18] = species on record: Rattus norvegicus; test: Antisecretory activity against histamine stimulated gastric acid secretion in Shay rats expressed as ED50 value ranges from (2.7-12.3); assay type: functional; conditions: Stomach; in short: as §2
[19] = species on record: Rattus norvegicus; test: Antisecretory activity against histamine stimulated gastric acid secretion in Shay rats expressed as ED50; value ranges from (0.5-2); assay type: functional; conditions: Stomach; in short: as §2
[20] = species on record: Rattus norvegicus; test: animal or person; conditions: Stomach
[21] = species on record: Rattus norvegicus; test: Antisecretory activity against histamine stimulated gastric acid secretion in Shay rats expressed as ED50 value ranges from (0.8-2.8); assay type: functional; conditions: Stomach; in short: as §2
[22] = species on record: Rattus norvegicus; test: Antiulcer activity against histamine stimulated gastric acid secretion in Shay rats expressed as ED50; assay type: functional; conditions: Stomach
[23] = species on record: Rattus norvegicus; test: Antisecretory activity against histamine stimulated gastric acid secretion in Shay rats expressed as ED50 value ranges from (0.1-1.3); assay type: functional; conditions: Stomach; in short: as §2
[24] = species on record: Rattus norvegicus; test: Antisecretory activity against histamine stimulated gastric acid secretion in Shay rats expressed as ED50 value ranges from (0.6-3.8); assay type: functional; conditions: Stomach; in short: as §2

Compound: CN(C)C(=S)C1(c2ccccn2)CCCS1 (centres undefined)
- inhibition in vivo at 30 mg/kg [1]: 74%
- ED50 [2]: < 30 mg/kg
- Protection [3]: 83%

Compound: S=C(N1CCOCC1)C1(c2ccccn2)CCCS1 (centres undefined)
- inhibition in vivo at 30 mg/kg [1]: 54%
- ED50 [2]: ≤ 30 mg/kg
- Protection [3]: 83%

Compound: CCCCCCCCCCCC/N=C(\S)C1(c2ccccn2)CCCS1 (centres undefined)
- Protection [4]: 0%
- inhibition in vivo at 30 mg/kg [1]: 0%
- ED50 [2]: > 30 mg/kg

Compound: CC/N=C(\S)C1(c2ccccn2)CCCS1 (centres undefined)
- ED50 [5]: 1.6 mg/kg
- Protection [6]: 50%

Compound: CCCCc1ccnc(C2(/C(S)=N/C)CCCS2)c1 (centres undefined)
- inhibition in vivo at 30 mg/kg [1]: 78%
- ED50 [2]: < 30 mg/kg
- Protection [3]: 100%

Compound: N=C(S)C(c1ccccc1)c1ccccn1 (centres undefined)
- ED50 [7]: 5.5 mg/kg

Compound: S=C(NCc1ccccc1)C1(c2ccccn2)CCCS1 (centres undefined)
- inhibition in vivo at 30 mg/kg [1]: 58%
- ED50 [2]: ≤ 30 mg/kg
- Protection [3]: 100%

Compound: C/N=C(\S)C1(c2ccccn2)OCCCS1 (centres undefined)
- ED50 [2]: 1.6 mg/kg
- Protection [8]: 50%

Compound: C/N=C(\S)C1(c2cccnn2)CCCS1 (centres undefined)
- Protection [3]: 100%

Compound: CN(C)CCC/N=C(\S)C1(c2ccccn2)CCCS1 (centres undefined)
- inhibition in vivo at 30 mg/kg [9]: 0%
- ED50 [2]: > 30 mg/kg
- Protection [3]: 0%

Compound: NC(=S)C1(c2ccccn2)CCCS1 (centres undefined)
- ED50 [10]: 3.2 mg/kg
- Protection [3]: 100%

Compound: CN(C)CC/N=C(\S)C1(c2ccccn2)CCCS1 (centres undefined)
- inhibition in vivo at 30 mg/kg [9]: 0%
- ED50 [2]: > 30 mg/kg
- Protection [3]: 16%

Compound: C/N=C(\S)C1(c2ccccn2)SCCCS1
- ED50 [2]: 5.7 mg/kg
- Protection [6]: 50%

Compound: CCCCCCC/N=C(\S)C1(c2ccccn2)CCCS1 (centres undefined)
- inhibition in vivo at 30 mg/kg [1]: 0%
- ED50 [2]: > 30 mg/kg
- Protection [3]: 33%

Compound: S=C(Nc1ccccc1)C1(c2ccccn2)CCCS1 (centres undefined)
- ED50 [2]: > 30 mg/kg
- inhibition in vivo at 30 mg/kg [11]: 0%

Compound: CN1CCN(C(=S)C2(c3ccccn3)CCCS2)CC1 (centres undefined)
- inhibition in vivo at 30 mg/kg [9]: 8%
- ED50 [2]: > 30 mg/kg
- Protection [3]: 0%

Compound: C/N=C(\S)C1(c2ccncc2)CCCS1 (centres undefined)
- inhibition in vivo at 30 mg/kg [1]: 53%
- ED50 [2]: ≤ 30 mg/kg
- Protection [3]: 83%

Compound: CCCC/N=C(\S)C1(c2ccccn2)CCCS1 (centres undefined)
- Protection [12]: 100%
- ED50 [13]: 5.5 mg/kg

Compound: C/N=C(\S)C1(c2ccc3ccccc3n2)CCCS1 (centres undefined)
- ED50 [14]: 3 mg/kg
- Protection [3]: 100%

Compound: C/N=C(\S)C1(c2cccnc2)CCCS1 (centres undefined)
- inhibition in vivo at 30 mg/kg [1]: 49%
- ED50 [2]: ≥ 30 mg/kg
- Protection [3]: 100%

Compound: OCC/N=C(\S)C1(c2ccccn2)CCCS1 (centres undefined)
- inhibition in vivo at 30 mg/kg [9]: 25%
- ED50 [2]: > 30 mg/kg
- Protection [3]: 16%

Compound: C/N=C(\S)C1(c2cnccn2)CCCS1 (centres undefined)
- inhibition in vivo at 30 mg/kg [1]: 38%
- ED50 [2]: > 30 mg/kg
- Protection [3]: 100%

Compound: C=CCNC(=S)C1(c2ccccn2)CCCS1 (centres undefined)
- inhibition in vivo at 30 mg/kg [9]: 20%
- ED50 [2]: > 30 mg/kg
- Protection [3]: 0%

Compound: C/N=C(\S)C1(c2ccccn2)CCCCS1 (centres undefined)
- ED50 [15]: 2.6 mg/kg
- Protection [6]: 100%

Compound: N/N=C(\S)C1(c2ccccn2)CCCS1 (centres undefined)
- inhibition in vivo at 30 mg/kg [9]: 0%
- ED50 [2]: > 30 mg/kg
- Protection [3]: 0%

Compound: Cc1cccc(C2(C(=N)S)CCCS2)n1 (centres undefined)
- inhibition in vivo at 30 mg/kg [1]: 71%
- ED50 [2]: < 30 mg/kg
- Protection [3]: 100%

Compound: NC(=S)C1(c2ccccn2)SCCCS1
- ED50 [2]: 2.8 mg/kg
- Protection [3]: 100%

Compound: C/N=C(\S)C1(c2ccccn2)CCCO1 (centres undefined)
- Protection [16]: 66%
- ED50 [17]: 0.5 mg/kg

Compound: C/N=C(\S)C1(c2ccc(C)cn2)CCCS1 (centres undefined)
- ED50 [18]: 5.7 mg/kg
- Protection [6]: 60%

Compound: C/N=C(\S)C1(c2cc(C)ccn2)CCCS1 (centres undefined)
- ED50 [19]: 1 mg/kg
- Protection [6]: 83%

Compound: S=C(N1CCCCC1)C1(c2ccccn2)CCCS1 (centres undefined)
- inhibition in vivo at 30 mg/kg [9]: 30%
- Protection [3]: 83%

Compound: CN/C(=N\CCSCc1nc[nH]c1C)NC#N [CIMETIDINE]
- ED50 [20]: 30 mg/kg
- Protection [3]: 50%

Compound: CNC(=S)C1(c2cccc(C)n2)CCCS1 (centres undefined) [LUCARTAMIDE]
- ED50 [21]: 1.5 mg/kg
- Protection [6]: 50%

Compound: CNC(=S)C1(c2ccccn2)CCCS1 (centres undefined) [PICARTAMIDE]
- ED50 [22]: 5.9 mg/kg
- ED50 [23]: 0.4 mg/kg
- Protection [16]: 50%

Compound: Cc1cnc2c(c1)CCCC2C(N)=S (centres undefined) [TIQUINAMIDE]
- ED50 [24]: 1.6 mg/kg
